Key:
Format in all cases: functional
Amaranthus retroflexus [1] = experiment: Herbicidal activity against Amaranthus retroflexus assessed as inhibition in green house at 1500 g/ha pre-emergence treatment measured after 15 days; details: 360 h
How it was run: (§1)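 Greenhouse pot test. Two replicates per treatment. Control was the same amount of water, N,N-dimethylformamide and Tween 20. Fresh weights were taken 15 days after treatment, and percentage inhibition was calculated relative to controls.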

Echinochloa crus-galli [2] = experiment: Herbicidal activity against Echinochloa crus-galli (barnyard grass) assessed as inhibition in green house at 375 g/ha pre-emergence treatment measured after 15 days; details: 360 h; how it was run: as §1
[3] = test system: Brassica rapa subsp. oleifera; experiment: Herbicidal activity against Brassica rapa subsp. oleifera assessed as inhibition of root growth at 100 ug/ml at 28 +/- 1 degC measured after 65 hr by root test
How it was run: (§2)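 Rape seeds were presoaked 4 h in distilled water. About 15 seeds were placed per 6-cm Petri plate on filter paper pre-wetted with 2 mL inhibitor solution. Plates germinated in the dark for 65 h at 28 ± 1 °C. Root length of 10 roots per plate was measured and averaged. Result expressed as percentage inhibition.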

[4] = test system: Brassica rapa subsp. oleifera; experiment: Herbicidal activity against Brassica rapa subsp. oleifera assessed as inhibition of root growth at 10 ug/ml at 28 +/- 1 degC measured after 65 hr by root test; how it was run: as §2
Amaranthus retroflexus [5] = experiment: Herbicidal activity against Amaranthus retroflexus assessed as inhibition in green house at 1500 g/ha post-emergence treatment measured after 15 days; details: 360 h; how it was run: as §1
Echinochloa crus-galli [6] = experiment: Herbicidal activity against Echinochloa crus-galli (barnyard grass) assessed as inhibition in green house at 1500 g/ha pre-emergence treatment measured after 15 days; details: 360 h; how it was run: as §1
Echinochloa crus-galli [7] = experiment: Herbicidal activity against Echinochloa crus-galli (barnyard grass) assessed as inhibition of seedling growth at 100 ug/ml at 28 +/- 1 degC measured after 65 hr by cup test
Echinochloa crus-galli [8] = experiment: Herbicidal activity against Echinochloa crus-galli (barnyard grass) assessed as inhibition of seedling growth at 10 ug/ml at 28 +/- 1 degC measured after 65 hr by cup test
[9] = test system: Brassica rapa subsp. oleifera; experiment: Herbicidal activity against Brassica rapa subsp. oleifera assessed as inhibition in green house at 1500 g/ha post-emergence treatment measured after 15 days; details: 360 h; how it was run: as §1
Digitaria sanguinalis [10] = experiment: Herbicidal activity against Digitaria sanguinalis (hairy crabgrass) assessed as inhibition in green house at 750 g/ha pre-emergence treatment measured after 15 days; details: 360 h; how it was run: as §1
Echinochloa crus-galli [11] = experiment: Herbicidal activity against Echinochloa crus-galli (barnyard grass) assessed as inhibition in green house at 1500 g/ha post-emergence treatment measured after 15 days; details: 360 h; how it was run: as §1
[12] = test system: Brassica rapa subsp. oleifera; experiment: Herbicidal activity against Brassica rapa subsp. oleifera assessed as inhibition in green house at 1500 g/ha pre-emergence treatment measured after 15 days; details: 360 h; how it was run: as §1
Echinochloa crus-galli [13] = experiment: Herbicidal activity against Echinochloa crus-galli (barnyard grass) assessed as inhibition in green house at 750 g/ha pre-emergence treatment measured after 15 days; details: 360 h; how it was run: as §1
Digitaria sanguinalis [14] = experiment: Herbicidal activity against Digitaria sanguinalis (hairy crabgrass) assessed as inhibition in green house at 375 g/ha pre-emergence treatment measured after 15 days; details: 360 h; how it was run: as §1
Digitaria sanguinalis [15] = experiment: Herbicidal activity against Digitaria sanguinalis (hairy crabgrass) assessed as inhibition in green house at 1500 g/ha pre-emergence treatment measured after 15 days; details: 360 h; how it was run: as §1
Digitaria sanguinalis [16] = experiment: Herbicidal activity against Digitaria sanguinalis (hairy crabgrass) assessed as inhibition in green house at 1500 g/ha post-emergence treatment measured after 15 days; details: 360 h; how it was run: as §1

| Structure (SMILES) | inhibition at 1500 g/ha (Amaranthus retroflexus [1]) [%] | inhibition at 375 g/ha (Echinochloa crus-galli [2]) [%] | inhibition at 100 µg/mL [3] [%] | inhibition at 10 µg/mL [4] [%] | inhibition at 1500 g/ha (Amaranthus retroflexus [5]) [%] | inhibition at 1500 g/ha (Echinochloa crus-galli [6]) [%] | inhibition at 100 µg/mL (Echinochloa crus-galli [7]) [%] | inhibition at 10 µg/mL (Echinochloa crus-galli [8]) [%] | inhibition at 1500 g/ha [9] [%] | inhibition at 750 g/ha (Digitaria sanguinalis [10]) [%] | inhibition at 1500 g/ha (Echinochloa crus-galli [11]) [%] | inhibition at 1500 g/ha [12] [%] | inhibition at 750 g/ha (Echinochloa crus-galli [13]) [%] | inhibition at 375 g/ha (Digitaria sanguinalis [14]) [%] | inhibition at 1500 g/ha (Digitaria sanguinalis [15]) [%] | inhibition at 1500 g/ha (Digitaria sanguinalis [16]) [%] |
| --- | --- | --- | --- | --- | --- | --- | --- | --- | --- | --- | --- | --- | --- | --- | --- | --- |
| COc1ccc(/C(O)=C2\C(=O)CN(C(C)C)C2=O)cc1 | 11 | 20 | 71 | 12 | 0 | 98 | 80 | 80 | 6 | 54 | 75 | 0 | 92 | 38 | – | – |
| Cc1ccccc1/C(O)=C1\C(=O)CN(C(C)C)C1=O | 50 | 43 | 62 | 15 | 0 | 84 | 77 | 77 | 44 | 66 | 76 | 0 | 68 | 30 | – | – |
| Cc1ccc(/C(O)=C2\C(=O)CN(C(C)C)C2=O)cc1 | 11 | – | 86 | 8 | 0 | 77 | 78 | 77 | 20 | 0 | 67 | 24 | 22 | – | – | – |
| COc1ccc(/C(O)=C2\C(=O)CN(C(C)(C)C)C2=O)cc1 | 23 | 0 | 78 | 5 | 0 | 93 | 80 | 79 | 0 | 58 | 66 | 21 | 73 | 8 | – | – |
| Cc1ccc(/C(O)=C2\C(=O)CN(C(C)(C)C)C2=O)cc1 | – | – | 88 | 14 | – | – | 48 | 36 | – | – | – | – | – | – | – | – |
| COc1ccccc1/C(O)=C1\C(=O)CN(C(C)C)C1=O | 16 | – | 59 | 3 | 0 | 93 | 78 | 77 | 21 | – | 87 | 0 | – | – | – | – |
| Cc1ccc(/C(O)=C2\C(=O)CN(C(C)C)C2=O)c(C)c1 | 13 | – | 54 | 10 | 0 | 71 | 76 | 74 | 16 | – | 66 | 20 | – | – | – | – |
| CC(C)N1CC(=O)/C(=C(/O)c2ccc(C(C)(C)C)cc2)C1=O | – | – | 85 | 0 | – | – | 44 | 28 | – | – | – | – | – | – | – | – |
| CCCCCc1ccc(/C(O)=C2\C(=O)CN(C(C)C)C2=O)cc1 | – | – | 29 | 14 | – | – | 12 | 5.7 | – | – | – | – | – | – | – | – |
| CCCc1ccc(/C(O)=C2\C(=O)CN(C(C)C)C2=O)cc1 | – | – | 86 | 60 | – | – | 57 | 27 | – | – | – | – | – | – | – | – |
| CC(C)(C)c1ccc(/C(O)=C2\C(=O)CN(C(C)(C)C)C2=O)cc1 | – | – | 79 | 64 | – | – | 18 | 4 | – | – | – | – | – | – | – | – |
| CC(C)c1ccc(/C(O)=C2\C(=O)CN(C(C)(C)C)C2=O)cc1 | – | – | 83 | 75 | – | – | 18 | 10 | – | – | – | – | – | – | – | – |
| CCCCCc1ccc(/C(O)=C2\C(=O)CN(C3CC3)C2=O)cc1 | – | – | 57 | 0 | – | – | 23 | 5 | – | – | – | – | – | – | – | – |
| O=C1CN(C2CC2)C(=O)/C1=C(\O)c1cccc(Oc2ccccc2)c1 | 0 | – | 80 | 28 | 9 | 0 | 66 | 58 | 3 | – | 15 | 0 | – | – | 0 | 10 |
| COc1ccc(/C(O)=C2\C(=O)CN(C3CC3)C2=O)c(OC)c1 | – | – | 77 | 16 | – | – | 79 | 78 | – | – | – | – | – | – | – | – |
| Cc1cc(C)cc(/C(O)=C2\C(=O)CN(C(C)C)C2=O)c1 | – | – | 81 | 3 | – | – | 42 | 22 | – | – | – | – | – | – | – | – |

| Structure (SMILES) | inhibition at 1500 g/ha (Amaranthus retroflexus [1]) [%] | inhibition at 375 g/ha (Echinochloa crus-galli [2]) [%] | inhibition at 100 µg/mL [3] [%] | inhibition at 10 µg/mL [4] [%] | inhibition at 1500 g/ha (Amaranthus retroflexus [5]) [%] | inhibition at 1500 g/ha (Echinochloa crus-galli [6]) [%] | inhibition at 100 µg/mL (Echinochloa crus-galli [7]) [%] | inhibition at 10 µg/mL (Echinochloa crus-galli [8]) [%] | inhibition at 1500 g/ha [9] [%] | inhibition at 750 g/ha (Digitaria sanguinalis [10]) [%] | inhibition at 1500 g/ha (Echinochloa crus-galli [11]) [%] | inhibition at 1500 g/ha [12] [%] | inhibition at 750 g/ha (Echinochloa crus-galli [13]) [%] | inhibition at 375 g/ha (Digitaria sanguinalis [14]) [%] | inhibition at 1500 g/ha (Digitaria sanguinalis [15]) [%] | inhibition at 1500 g/ha (Digitaria sanguinalis [16]) [%] |
| --- | --- | --- | --- | --- | --- | --- | --- | --- | --- | --- | --- | --- | --- | --- | --- | --- |
| Cc1cc(C)cc(/C(O)=C2\C(=O)CN(C(C)(C)C)C2=O)c1 | – | – | 82 | 41 | – | – | 40 | 1 | – | – | – | – | – | – | – | – |
| COc1ccc(/C(O)=C2\C(=O)CN(C(C)(C)C)C2=O)cc1OC | – | – | 70 | 58 | – | – | 59 | 0 | – | – | – | – | – | – | – | – |
| COc1ccc(/C(O)=C2\C(=O)CN(C3CC3)C2=O)cc1OC | 0 | – | 72 | 69 | 0 | 0 | 65 | 0 | 0 | – | 3 | 0 | – | – | 11 | 0 |
| Cc1cc(C)cc(/C(O)=C2\C(=O)CN(C3CC3)C2=O)c1 | – | – | 86 | 70 | – | – | 29 | 0 | – | – | – | – | – | – | – | – |
| COc1cc(/C(O)=C2\C(=O)CN(C3CC3)C2=O)cc(OC)c1OC | – | – | 60 | 45 | – | – | 26 | 4 | – | – | – | – | – | – | – | – |
| CCCc1ccc(/C(O)=C2\C(=O)CN(C3CC3)C2=O)cc1 | – | – | 75 | 0 | – | – | 41 | 8 | – | – | – | – | – | – | – | – |
| COCCOCOc1cccc(/C(O)=C2\C(=O)CN(C3CC3)C2=O)c1 | – | – | 35 | 0 | – | – | 33 | 4 | – | – | – | – | – | – | – | – |
| COCCOCOc1ccc(/C(O)=C2\C(=O)CN(C3CC3)C2=O)cc1 | – | – | 51 | 19 | – | – | 12 | 0 | – | – | – | – | – | – | – | – |
| COc1ccc(/C(O)=C2\C(=O)CN(C(C)C)C2=O)cc1OC | – | – | 34 | 24 | – | – | 76 | 68 | – | – | – | – | – | – | – | – |
| CC(C)c1ccc(/C(O)=C2\C(=O)CN(C(C)C)C2=O)cc1 | – | – | 74 | 0 | – | – | 39 | 0 | – | – | – | – | – | – | – | – |
| COc1cc(/C(O)=C2\C(=O)CN(C(C)C)C2=O)cc(OC)c1OC | – | – | 69 | 61 | – | – | 0 | 0 | – | – | – | – | – | – | – | – |
| COc1cc(OC)c(/C(O)=C2\C(=O)CN(C(C)C)C2=O)cc1OC | – | – | 62 | 60 | – | – | 64 | 0 | – | – | – | – | – | – | – | – |
| COCCOCOc1ccccc1/C(O)=C1\C(=O)CN(C(C)C)C1=O | – | – | 28 | 7 | – | – | 52 | 17 | – | – | – | – | – | – | – | – |
| COCCOCOc1cccc(/C(O)=C2\C(=O)CN(C(C)C)C2=O)c1 | – | – | 10 | 0 | – | – | 74 | 8 | – | – | – | – | – | – | – | – |
| COCCOCOc1ccc(/C(O)=C2\C(=O)CN(C(C)C)C2=O)cc1 | – | – | 51 | 19 | – | – | 21 | 0 | – | – | – | – | – | – | – | – |

Reference: ChEMBL document CHEMBL3045615, “Synthesis and herbicidal evaluation of novel 3-[(alpha-hydroxy-substituted)benzylidene]pyrrolidine-2,4-diones” (J Agric Food Chem, 2005)
